# Active and inactive are the calls of the source. The calls are words filed in the database; no cut-off is given here.
# Legend:
# [1] = molecular target: T1, Presenilin-1 (Homo sapiens, UniProt P49768); assay: Inhibition of PS1 gamma-secretase assessed as reduction of amyloid beta-40 production by membrane based assay
# How it was run: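 Aβ40 production was measured in a membrane-based assay. IC50 was the average of at least two measurements, with standard deviation 20%.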
# [2] = species on record: Canis familiaris; assay: Antialzheimer activity in dog assessed as decrease of amyloid beta-40 level in CSF; format: functional, organism-based; settings: Canis lupus familiaris
# [3] = Cmax in rat at 10 mg/kg, po administered with 20% HPbetaCD; format: ADME, organism-based; design: dose 10 mg/kg, route oral; settings: in vivo
# How it was run: (§1)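 Rats (n = 3) were dosed orally at 10 mg/kg in either 20% HPβCD or 0.4% HPMC. AUC(0−∞), Cmax, Tmax and T1/2 were taken from the oral profile, with averaged values. Bioavailability (F) was referenced to iv dosing at 5 mg/kg.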
# [4] = Clearance in dog at 2.5 mg/kg, iv administered with 0.4% HPMC; format: ADME, organism-based, Canis lupus familiaris; design: dose 2.5 mg/kg, route intravenous; settings: in vivo
# How it was run: (§2)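 CL and Vd(ss) came from iv administration at 5 mg/kg in rat and 2.5 mg/kg each in monkey and dog. Values are averages of three animals per species.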
# [5] = test system: Mus musculus; assay: Antialzheimer activity in B6C3F1 mouse assessed as reduction of amyloid beta-40 level in plasma at 30 mg/kg, po after 3 hrs; format: functional; design: scale not given: the % may be the effect or the level left
# How it was run: (§3)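 B6C3F1 mice were dosed orally at 10 or 30 mg/kg. Aβ40 in plasma and cortex was measured 3 h after dosing and expressed as % change, with lowering shown as negative.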
# [6] = AUC (0 to infinity) in rat at 10 mg/kg, po administered with 0.4% HPMC; format: ADME, organism-based; design: time infinity, dose 10 mg/kg, route oral; settings: plasma; how it was run: as §1
# [7] = molecular target: T1, Presenilin-1; assay: Inhibition of PS1 gamma-secretase expressed in HEK cells harboring Awe-Lon gene assessed as reduction of amyloid beta-40 production; format: cell-based, HEK293
# How it was run: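 Cell-based Aβ40 production assay in HEK293 cells carrying APP Awe-Lon. IC50 was the average of at least two determinations, with standard deviation 20%.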
# [8] = Half life in monkey at 5 mg/kg, po administered with 0.4% HPMC; settings: rhesus monkey, in vivo
# [9] = AUC (0 to infinity) in rat at 10 mg/kg, po administered with 20% HPbetaCD; format: ADME, organism-based; design: time infinity, dose 10 mg/kg, route oral; settings: plasma; how it was run: as §1
# [10] = test system: Mus musculus; assay: Antialzheimer activity in po dosed transgenic CRND8 mouse assessed as decrease of amyloid beta-40 level in plasma after 3 hrs; format: functional
# How it was run: (§4)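 CRND8 mice received a single acute oral dose. Plasma and cortical Aβ40 were measured at the 3 h time point, and ED50 was derived from the dose response.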
# [11] = AUC (0 to infinity) in monkey at 5 mg/kg, po administered with 0.4% HPMC; settings: rhesus monkey, plasma
# [12] = test system: Mus musculus; assay: Antialzheimer activity in po dosed transgenic CRND8 mouse assessed as decrease of amyloid beta-40 level in cortex after 3 hrs; format: functional; how it was run: as §4
# [13] = AUC (0 to infinity) in dog at 5 mg/kg, po administered with 0.4% HPMC; settings: plasma
# [14] = Volume of distribution at steady state in dog at 2.5 mg/kg, iv administered with 0.4% HPMC; format: ADME, organism-based, Canis lupus familiaris; design: dose 2.5 mg/kg, route intravenous; settings: in vivo, read-out: Vdss; how it was run: as §2
# [15] = Clearance in monkey at 2.5 mg/kg, iv administered with 0.4% HPMC; format: ADME, organism-based, Macaca mulatta; design: dose 2.5 mg/kg, route intravenous; settings: rhesus monkey, in vivo; how it was run: as §2
# [16] = Half life in dog at 5 mg/kg, po administered with 0.4% HPMC; settings: in vivo
# [17] = test system: Mus musculus; assay: Antialzheimer activity in po dosed transgenic CRND8 mouse assessed as decrease of amyloid beta-40 level in cortex administered bid for 6 days; format: functional; settings: 144 h
# How it was run: (§5)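 In a subchronic study, CRND8 mice were dosed orally BID for 6 days. Aβ40 lowering in plasma and cortex was measured, and ED50 was derived.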
# [18] = Half life in rat at 10 mg/kg, po administered with 20% HPbetaCD; format: ADME, organism-based; design: dose 10 mg/kg, route oral; settings: in vivo; how it was run: as §1
# [19] = species on record: Canis familiaris; assay: Antialzheimer activity in dog assessed as decrease of amyloid beta-40 level in plasma; format: functional, organism-based; settings: Canis lupus familiaris
# [20] = Volume of distribution at steady state in rat at 5 mg/kg, iv administered with 20% HPbetaCD; format: ADME, organism-based; design: dose 5 mg/kg, route intravenous; settings: in vivo, read-out: Vdss; how it was run: as §2
# [21] = Cmax in monkey at 5 mg/kg, po administered with 0.4% HPMC; settings: rhesus monkey, in vivo
# [22] = test system: Mus musculus; assay: Antialzheimer activity in B6C3F1 mouse assessed as reduction of amyloid beta-40 level in cortex at 30 mg/kg, po after 3 hrs; format: functional; design: scale not given: the % may be the effect or the level left; how it was run: as §3
# [23] = Cmax in dog at 5 mg/kg, po administered with 0.4% HPMC; settings: in vivo
# [24] = Selectivity ratio of IC50 for PS2 gamma-secretase to IC50 for PS1 gamma-secretase
# How it was run: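 Inhibitors were tested against reconstituted γ-secretase complexes containing PS1 or PS2. The result is expressed as the PS2/PS1 ratio of IC50 values.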
# [25] = molecular target: T1, Presenilin-1; assay: Inhibition of PS1 gamma-secretase expressed in HEK cells harboring Awe-Lon gene assessed as notch cleavage; format: cell-based, HEK293
# [26] = molecular target: Presenilin-2 (Homo sapiens, UniProt P49810); assay: Inhibition of PS2 gamma-secretase expressed in HEK cells harboring Awe-Lon gene assessed as reduction of amyloid beta-42 production; format: cell-based, HEK293
# [27] = species on record: Canis familiaris; assay: Antialzheimer activity in dog assessed as decrease of amyloid beta-40 level in cortex; format: functional, organism-based; settings: Canis lupus familiaris
# [28] = Volume of distribution at steady state in rat at 5 mg/kg, iv administered with 0.4% HPMC; format: ADME, organism-based; design: dose 5 mg/kg, route intravenous; settings: in vivo, read-out: Vdss; how it was run: as §2
# [29] = test system: Mus musculus; assay: Toxicity in po dosed transgenic CRND8 mouse assessed as intestinal goblet cell hyperplasia administered bid for 6 days; format: organism-based; settings: in vivo, 144 h
# How it was run: (§6)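 In the same subchronic design (oral BID dosing for 6 days in CRND8 mice), Notch-related effects were examined as thymus size reduction and intestinal goblet cell hyperplasia.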
# [30] = Oral bioavailability in dog at 5 mg/kg administered with 0.4% HPMC; settings: in vivo
# [31] = Volume of distribution at steady state in monkey at 2.5 mg/kg, iv administered with 0.4% HPMC; format: ADME, organism-based, Macaca mulatta; design: dose 2.5 mg/kg, route intravenous; settings: rhesus monkey, in vivo, read-out: Vdss; how it was run: as §2
# [32] = Tmax in dog at 5 mg/kg, po administered with 0.4% HPMC; settings: in vivo
# [33] = Clearance in rat at 5 mg/kg, iv administered with 0.4% HPMC; format: ADME, organism-based; design: dose 5 mg/kg, route intravenous; settings: in vivo; how it was run: as §2
# [34] = Tmax in rat at 10 mg/kg, po administered with 0.4% HPMC; format: ADME, organism-based; design: dose 10 mg/kg, route oral; settings: in vivo; how it was run: as §1
# [35] = Oral bioavailability in rat at 10 mg/kg administered with 20% HPbetaCD; format: ADME, organism-based; settings: in vivo; how it was run: as §1
# [36] = Tmax in rat at 10 mg/kg, po administered with 20% HPbetaCD; format: ADME, organism-based; design: dose 10 mg/kg, route oral; settings: in vivo; how it was run: as §1
# [37] = test system: Mus musculus; assay: Antialzheimer activity in po dosed transgenic CRND8 mouse assessed as decrease of amyloid beta-40 level in plasma administered bid for 6 days; format: functional; settings: 144 h; how it was run: as §5
# [38] = Clearance in rat at 5 mg/kg, iv administered with 20% HPbetaCD; format: ADME, organism-based; design: dose 5 mg/kg, route intravenous; settings: in vivo; how it was run: as §2
# [39] = Oral bioavailability in monkey at 5 mg/kg administered with 0.4% HPMC; settings: rhesus monkey, in vivo
# [40] = Oral bioavailability in rat at 10 mg/kg administered with 0.4% HPMC; format: ADME, organism-based; settings: in vivo; how it was run: as §1
# [41] = Cmax in rat at 10 mg/kg, po administered with 0.4% HPMC; format: ADME, organism-based; design: dose 10 mg/kg, route oral; settings: in vivo; how it was run: as §1
# [42] = Half life in rat at 10 mg/kg, po administered with 0.4% HPMC; format: ADME, organism-based; design: dose 10 mg/kg, route oral; settings: in vivo; how it was run: as §1
# [43] = test system: Mus musculus; assay: Toxicity in po dosed transgenic CRND8 mouse assessed as reduction in thymus size administered bid for 6 days; format: organism-based; settings: in vivo, 144 h; how it was run: as §6
# [44] = Tmax in monkey at 5 mg/kg, po administered with 0.4% HPMC; settings: rhesus monkey, in vivo
# Presenilin-2, sequence (P49810 1-297 limits assumed): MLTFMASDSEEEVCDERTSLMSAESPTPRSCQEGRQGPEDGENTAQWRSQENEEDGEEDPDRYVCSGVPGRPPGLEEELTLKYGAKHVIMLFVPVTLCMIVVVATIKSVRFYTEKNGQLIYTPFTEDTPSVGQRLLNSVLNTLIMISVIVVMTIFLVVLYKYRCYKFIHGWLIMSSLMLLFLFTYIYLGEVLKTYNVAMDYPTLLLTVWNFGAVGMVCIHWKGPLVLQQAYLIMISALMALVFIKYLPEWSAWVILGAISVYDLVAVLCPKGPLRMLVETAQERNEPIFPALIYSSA
# Presenilin-2, sequence (P49810 298-448 limits assumed): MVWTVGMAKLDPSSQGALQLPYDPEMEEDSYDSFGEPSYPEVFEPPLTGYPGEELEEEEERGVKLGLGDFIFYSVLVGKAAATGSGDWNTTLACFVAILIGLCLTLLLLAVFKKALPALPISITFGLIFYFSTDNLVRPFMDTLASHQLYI
smiles,measurement,setting,value
CS(=O)(=O)CC[C@H]1OCC[C@]2(S(=O)(=O)c3ccc(Cl)cc3)c3c(F)ccc(F)c3OC[C@H]12,IC50,[1],377 nM
CS(=O)(=O)CC[C@@H]1OCC[C@@]2(S(=O)(=O)c3ccc(Cl)cc3)c3c(F)ccc(F)c3OC[C@@H]12,Activity,[2],Active
same,Cmax,[3],650 nM
same,clearance,[4],1.7 mL/min/kg
same,Activity,[5],89%
same,AUC(0-inf),[6],1 µM·h
same,IC50,[7],4 nM
same,half-life,[8],4.6 h
same,AUC(0-inf),[9],1.4 µM·h
same,ED50,[10],0.5 mg/kg
same,AUC(0-inf),[11],8.9 µM·h
same,ED50,[12],0.4 mg/kg
same,AUC(0-inf),[13],85.6 µM·h
same,Vd,[14],3.1 L/kg
same,clearance,[15],8.2 mL/min/kg
same,half-life,[16],23.9 h
same,ED50,[17],0.3 mg/kg
same,half-life,[18],1.1 h
same,Activity,[19],Active
same,IC50,[1],1.3 nM
same,Vd,[20],5.4 L/kg
same,Cmax,[21],1390 nM
same,Activity,[22],78%
same,Cmax,[23],2740 nM
same,Ratio IC50,[24],25
same,IC50,[25],46 nM
same,IC50,[26],1 nM
same,Activity,[27],Active
same,Vd,[28],3.4 L/kg
same,Activity,[29],Non-toxic
same,bioavailability,[30],86%
same,Vd,[31],1.9 L/kg
same,Tmax,[32],2 h
same,clearance,[33],20.8 mL/min/kg
same,Tmax,[34],0.3 h
same,bioavailability,[35],29%
same,Tmax,[36],0.7 h
same,ED50,[37],0.4 mg/kg
same,clearance,[38],69 mL/min/kg
same,bioavailability,[39],45%
same,bioavailability,[40],6.4%
same,Cmax,[41],240 nM
same,half-life,[42],1 h
same,Activity,[43],Non-toxic
same,Tmax,[44],1.7 h
O=S(=O)(c1ccc(Cl)cc1)[C@@]12CCO[C@@H](CCO)[C@@H]1COc1c(F)ccc(F)c12,IC50,[7],18 nM
same,IC50,[1],20 nM
same,IC50,[26],8 nM
CNC(=O)OCC[C@@H]1OCC[C@@]2(S(=O)(=O)c3ccc(Cl)cc3)c3c(F)ccc(F)c3OC[C@@H]12 (racemic),IC50,[7],8 nM
same,IC50,[1],8 nM
same,Ratio IC50,[24],3
same,IC50,[26],6 nM
CCS(=O)(=O)CC[C@@H]1OCC[C@@]2(S(=O)(=O)c3ccc(Cl)cc3)c3c(F)ccc(F)c3OC[C@@H]12,Activity,[5],60%
same,IC50,[7],5 nM
same,IC50,[1],3 nM
same,Activity,[22],79%
same,Ratio IC50,[24],26
same,IC50,[26],2 nM

# Source: ChEMBL document CHEMBL2157980, “Discovery of SCH 900229, a Potent Presenilin 1 Selective γ-Secretase Inhibitor for the Treatment of Alzheimer's Disease” (ACS Med Chem Lett, 2012)
